From ChEMBL document CHEMBL1157809, “Bioactive norditerpenoids from the soft coral Sinularia gyrosa” (Bioorg Med Chem, 2010)
≈ marks a conversion by molar mass, not a printed value. Each block holds one compound with its values, some of them ahead of it. Calls of active or inactive are those of the source. The rule behind the calls is not given here.

Tests used:
P388 = experiment: Cytotoxicity against mouse P388 cells by MTT assay; assay type: functional; conditions: read-out: ED50 (the source's name)
How it was run: (§1)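 Modified MTT colorimetric assay on P-388 mouse lymphocytic leukemia, HT-29 and A549 tumor cells; read-out ED50. Mithramycin as positive control.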

HT-29 = experiment: Cytotoxicity against human HT-29 cells by MTT assay; assay type: functional; conditions: read-out: ED50 (the source's name); how it was run: as §1
A549 = experiment: Cytotoxicity against human A549 cells by MTT assay; assay type: functional; conditions: read-out: ED50 (the source's name); how it was run: as §1
Human betaherpesvirus 5 = experiment: Antiviral activity against HCMV infected in HEL cells assessed as inhibition of virus-induced cytopathic effect after 7 days; assay type: functional, organism-based; conditions: Human betaherpesvirus 5, HEL, 168 h; for EC50: read-out: ED50 (the source's name)
How it was run: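 Confluent human embryonic lung (HEL) cells preincubated 1 h with or without various compound concentrations, then infected with HCMV at 1000 pfu per well. IC50 taken as concentration reducing virus-induced cytopathic effect by 50% after seven days versus untreated control.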

RAW264.7 [1] = experiment: Antiinflammatory activity in mouse RAW264.7 cells assessed as inhibition of LPS-induced COX2 expression at 10 uM by immunoblot analysis; assay type: functional
How it was run: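 Murine RAW 264.7 macrophages cultured in DMEM with 10% heat-inactivated FBS at 37 °C, 5% CO2. Cells were stimulated with LPS with or without compound. COX-2 protein was measured by immunoblot, with β-actin as housekeeping reference, and expressed as % of LPS-stimulated control cells. Statistics: one-way ANOVA, Student–Newman–Keuls post hoc test, P<0.05.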

RAW264.7 [2] = experiment: Antiinflammatory activity in mouse RAW264.7 cells assessed as inhibition of LPS-induced iNOS expression at 10 uM by immunoblot analysis

Compound: C=C(C)[C@H]1C/C=C2/C(=O)O[C@H](C[C@@]3(C)CC(=O)[C@@H](CC(=O)C1)O3)[C@H]2O
- EC50 (P388): > 20 µg/mL
- EC50 (HT-29): > 20 µg/mL
- EC50 (A549): > 20 µg/mL
- IC50 (Human betaherpesvirus 5): 1.9 µg/mL (≈ 5.45 µM)
- Activity (RAW264.7 [1]): inactive
- inhibition at 10 µM (RAW264.7 [2]): 10.2%

Compound: C=C(C)[C@H]1CC[C@]23O[C@H]2[C@@H](C[C@@]2(C)CC(=O)[C@@H](CC(=O)C1)O2)OC3=O
- EC50 (P388): > 20 µg/mL
- EC50 (HT-29): > 20 µg/mL
- EC50 (A549): > 20 µg/mL
- EC50 (Human betaherpesvirus 5): > 50 µg/mL
- Activity (RAW264.7 [1]): inactive
- inhibition at 10 µM (RAW264.7 [2]): 47.2%

Compound: C=C(C)[C@@H]1CC(=O)C[C@H]2O[C@](C)(CC2=O)C[C@H]2OC(=O)[C@@]3(O[C@H]23)[C@@H](O)C1
- EC50 (P388): > 20 µg/mL
- EC50 (HT-29): > 20 µg/mL
- EC50 (A549): > 20 µg/mL
- EC50 (Human betaherpesvirus 5): > 50 µg/mL
- Activity (RAW264.7 [1]): inactive
- inhibition at 10 µM (RAW264.7 [2]): 56.3%

Compound: C=C(C)[C@H]1C/C=C2/C(=O)O[C@H](C[C@@]3(C)CC(=O)[C@H](CC(=O)C1)O3)[C@H]2O
- EC50 (P388): > 20 µg/mL
- EC50 (HT-29): > 20 µg/mL
- EC50 (A549): > 20 µg/mL
- EC50 (Human betaherpesvirus 5): > 50 µg/mL
- Activity (RAW264.7 [1]): inactive
- inhibition at 10 µM (RAW264.7 [2]): 17.4%

- EC50 (Human betaherpesvirus 5): > 50 µg/mL
Compound: C=C(C)[C@H]1CCC2=C[C@@H](C[C@@]3(C)CC(=O)[C@H](CC(=O)C1)O3)OC2=O
- EC50 (P388): > 20 µg/mL
- EC50 (HT-29): > 20 µg/mL
- EC50 (A549): > 20 µg/mL

- EC50 (Human betaherpesvirus 5): > 50 µg/mL
Compound: C=C(C)[C@H]1C/C=C(/C(=O)OC)CC(=O)C[C@@]2(C)CC(=O)[C@H](CC(=O)C1)O2
- EC50 (P388): > 20 µg/mL
- EC50 (HT-29): > 20 µg/mL
- EC50 (A549): > 20 µg/mL

- EC50 (Human betaherpesvirus 5): > 50 µg/mL
Compound: C=C(C)[C@@H]1CC(=O)C[C@]23O[C@]4(C)C[C@H]5OC(=O)[C@H]([C@H]5[C@H]4C2=O)[C@H]3C1
- EC50 (P388): > 20 µg/mL
- EC50 (HT-29): > 20 µg/mL
- EC50 (A549): > 20 µg/mL

- EC50 (Human betaherpesvirus 5): > 50 µg/mL
Compound: C=C(C)[C@H]1CCC2=C[C@@H](C[C@@]3(C)CC(=O)[C@@H](CC(=O)C1)O3)OC2=O
- EC50 (P388): > 20 µg/mL
- EC50 (HT-29): > 20 µg/mL
- EC50 (A549): > 20 µg/mL

- EC50 (Human betaherpesvirus 5): > 50 µg/mL
Compound: C=C(C)[C@@H]1CC(=O)[C@H]2[C@H](C1)[C@@H]1C(=O)O[C@@H]3C[C@@]4(C)O[C@@H]2C(=O)[C@@H]4[C@H]13
- EC50 (P388): > 20 µg/mL
- EC50 (HT-29): > 20 µg/mL
- EC50 (A549): > 20 µg/mL

Compound: O=C(/C=C/c1ccc(O)c(O)c1)OCCc1ccccc1 [CAFFEIC ACID PHENETHYL ESTER]
- inhibition at 10 µM (RAW264.7 [2]): 1.5%

Compound: C=C(C)[C@@H]1CC(=O)C[C@H]2O[C@](C)(CC2=O)C[C@@H](O)[C@@H]2O[C@]2(C(=O)OC)[C@@H](O)C1 [GYROSANIN A]
- EC50 (P388): 3.6 µg/mL (≈ 9.08 µM)
- EC50 (HT-29): > 20 µg/mL
- EC50 (A549): > 20 µg/mL
- EC50 (Human betaherpesvirus 5): > 50 µg/mL
- Activity (RAW264.7 [1]): inactive
- inhibition at 10 µM (RAW264.7 [2]): 66.9%

Compound: C=C(C)[C@H]1C/C=C2/C(=O)O[C@H](C/C(C)=C/C(=O)[C@@H](O)CC(=O)C1)[C@H]2O [GYROSANOLIDE A]
- EC50 (P388): > 20 µg/mL
- EC50 (HT-29): > 20 µg/mL
- EC50 (A549): > 20 µg/mL
- EC50 (Human betaherpesvirus 5): > 50 µg/mL
- Activity (RAW264.7 [1]): inactive
- inhibition at 10 µM (RAW264.7 [2]): 55.2%

Compound: C=C(C)[C@H]1C/C=C2/C(=O)O[C@H](C/C(C)=C\C(=O)[C@@H](O)CC(=O)C1)[C@H]2O [GYROSANOLIDE B]
- EC50 (P388): > 20 µg/mL
- EC50 (HT-29): > 20 µg/mL
- EC50 (A549): > 20 µg/mL
- EC50 (Human betaherpesvirus 5): > 50 µg/mL
- Activity (RAW264.7 [1]): inactive
- inhibition at 10 µM (RAW264.7 [2]): 18.6%

Compound: C=C(C)[C@H]1C/C=C2/C(=O)O[C@H](C/C(C)=C/C(=O)[C@H](OC)CC(=O)C1)[C@H]2O [GYROSANOLIDE C]
- EC50 (P388): > 20 µg/mL
- EC50 (HT-29): > 20 µg/mL
- EC50 (A549): > 20 µg/mL
- EC50 (Human betaherpesvirus 5): > 50 µg/mL
- Activity (RAW264.7 [1]): inactive
- inhibition at 10 µM (RAW264.7 [2]): 10.6%

- EC50 (Human betaherpesvirus 5): > 50 µg/mL
Compound: C=C(C)[C@H]1CCC2=C[C@@H](C/C(C)=C/C(=O)[C@H](O)CC(=O)C1)OC2=O [GYROSANOLIDE D]
- EC50 (P388): > 20 µg/mL
- EC50 (HT-29): > 20 µg/mL
- EC50 (A549): > 20 µg/mL

- EC50 (Human betaherpesvirus 5): > 50 µg/mL
Compound: C=C(C)[C@H]1CCC2=C[C@H](C[C@@]3(C)CC(=O)[C@@H](CC(=O)C1)O3)OC2=O [GYROSANOLIDE E]
- EC50 (P388): > 20 µg/mL
- EC50 (HT-29): > 20 µg/mL
- EC50 (A549): > 20 µg/mL

- EC50 (Human betaherpesvirus 5): > 50 µg/mL
Compound: C=C(C)[C@@H]1CC(=O)C[C@@H]2O[C@](C)(CC2=O)C[C@@H]2C=C(C(=O)O2)[C@@H](O)C1 [GYROSANOLIDE F]
- EC50 (P388): > 20 µg/mL
- EC50 (HT-29): > 20 µg/mL
- EC50 (A549): > 20 µg/mL

Compound: CO[C@H](C(=O)[C@@H](O)[C@@H](C)O)[C@@H]1Cc2cc3cc(O[C@H]4C[C@@H](O[C@@H]5C[C@@H](O)[C@H](O)[C@@H](C)O5)[C@H](O)[C@@H](C)O4)c(C)c(O)c3c(O)c2C(=O)[C@H]1O[C@H]1C[C@@H](O[C@@H]2C[C@@H](O)[C@@H](O[C@@H]3C[C@](C)(O)[C@H](O)[C@@H](C)O3)[C@@H](C)O2)[C@H](O)[C@@H](C)O1 [PLICAMYCIN]
- EC50 (P388): 0.06 µg/mL (≈ 0.0553 µM)
- EC50 (HT-29): 0.08 µg/mL (≈ 0.0737 µM)
- EC50 (A549): 0.07 µg/mL (≈ 0.0645 µM)

Compound: C=C(C)[C@@H]1CC(=O)CC2=C(C1)[C@@H]1C(=O)O[C@@H]3C[C@](C)(O)[C@H](C2=O)[C@H]13 [SCABROLIDE A]
- EC50 (P388): > 20 µg/mL
- EC50 (HT-29): > 20 µg/mL
- EC50 (A549): > 20 µg/mL
- EC50 (Human betaherpesvirus 5): > 50 µg/mL

- EC50 (Human betaherpesvirus 5): > 50 µg/mL
Compound: C=C(C)[C@@H]1CC(=O)CC2=C(C1)[C@@H]1C(=O)O[C@@H]3CC(C)=C(C2=O)[C@H]13 [YONAROLIDE]
- EC50 (P388): > 20 µg/mL
- EC50 (HT-29): > 20 µg/mL
- EC50 (A549): > 20 µg/mL
